Screens as filed in PubChem.
HTR1A agonist = activates the human 5-HT1a serotonin receptor; P08908; activation, % at 10 µM; actives 0.56% (n = 65,000); CHO 5-HT1a Ga15 NFAT-bla reporter, FRET ratio; 0% basal, 100% maximal reference agonist; AID 567;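 active means activation above the screen-wide mean activation plus 3 SD, cut at about 19% in these data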;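 further: 0% = DMSO wells and 100% = 5-CT at EC100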
Target sequence (P08908 whole entry, looked up): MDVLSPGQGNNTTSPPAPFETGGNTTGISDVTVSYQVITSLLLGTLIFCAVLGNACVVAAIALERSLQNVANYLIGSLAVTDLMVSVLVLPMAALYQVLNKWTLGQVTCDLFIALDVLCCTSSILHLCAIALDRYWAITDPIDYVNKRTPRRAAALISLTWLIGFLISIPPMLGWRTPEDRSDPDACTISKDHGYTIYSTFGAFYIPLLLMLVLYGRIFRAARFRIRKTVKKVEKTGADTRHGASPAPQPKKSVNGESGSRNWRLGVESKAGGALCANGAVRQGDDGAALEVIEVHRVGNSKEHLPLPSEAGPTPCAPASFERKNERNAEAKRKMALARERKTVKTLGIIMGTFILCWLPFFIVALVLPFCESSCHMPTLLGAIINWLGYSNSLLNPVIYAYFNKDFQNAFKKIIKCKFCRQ
S1P1 ag pot = activates or potentiates agonism at human S1P1 receptor; S1P1 CRE-bla cells, forskolin, beta-lactamase FRET, potentiator mode; S1P1 agonist co-added at EC20, 2 nM; 100% = saturating reference agonist, 0% = basal; activation, % at 9.5 µM; AID 449; actives 0.57% (n = 56,000);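 active means activation above a cutoff set at the mean activation of all tested compounds plus 3 SD, cut at about 54% in these data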;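 further: forskolin at 4 µM as EC80 and the EC20 agonist is SEW2871; 100% = SEW2871 at its EC100 plus forskolin at EC80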
5HT1E antag = blocks the human 5-HT1E serotonin receptor. P28566. inhibition, % at 6 µM. CHO 5-HT1E Ga15 NFAT-bla reporter, FRET, antagonist. actives 0.99% (n = 65,000);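 active means inhibition above a set limit, the mean inhibition across every tested compound plus 3 SD, cut at about 29% in these data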;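 further: signal is the 460 over 535 nm emission ratio of beta-lactamase substrate; 0% = agonist plus DMSO wells and 100% = wells without agonist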
5-HT1A blocker = antagonists of human 5-HT1a serotonin receptor | P08908 | actives 0.68% (n = 62,000) | inhibition, % at 10 µM | CHO 5-HT1a Ga15 NFAT-bla reporter, antagonist mode | AID 612;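 active means inhibition above the mean of all tested compounds plus 3 SD, cut at about 43% in these data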;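 further: receptor stimulated by 5-CT agonist at 100 nM near EC80; beta-lactamase reporter measured by ratiometric fluorescence of a cleavable substrate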
HTR1E agonist = activates the human 5-HT1E serotonin receptor. CHO 5-HT1E Ga15 NFAT-bla reporter, FRET; 0% DMSO wells, 100% control agonist wells. activation, % at 6 µM. AID 574. actives 0.69% (n = 65,000). P28566;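 active means activation above a set limit, the screen-wide mean activation plus 3 SD, cut at about 8.5% in these data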;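 further: 100% = positive control agonist at 1 µM giving full maximal response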
S1P3 agonist = S1P3 (human) receptor agonism | AID 373 | actives 0.1% (n = 60,000) | activation, % at 4.5 µM | Q99500 | S1P3 NFAT-BLA reporter cells, FRET ratio; relative to 1 µM S1P, basal subtracted;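 active means activation above the screen-wide mean plus 3 SD, cut at about 4.5% in these data, passing the limit was not always enough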
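material = human S1P3 NFAT-BLA reporter CHO cells | schedule = 4 h compound at 37 °C, 2 h substrate at RT | measured by = fluorescent BLA substrate, ex 405 nm, em 460/535 nm ratio | controls = 1 µM S1P reference | replication = primary once, confirmation triplicate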
* hit, by the source's call; · = no result shown. An excerpt weighted towards active compounds, which were near 3% of everything screened.

SMILES	HTR1A agonist	S1P1 ag pot	5HT1E antag	5-HT1A blocker	HTR1E agonist	S1P3 agonist
O=C(CCCN1CCC2(CC1)C(=O)NCN2c1ccccc1)c1ccc(F)cc1	-1.6	-37.2	-30.4	·	16.0*	-0.5
COCc1c(CN)cnc(C)c1N	-1.5	-0.8	-2.0	-7.7	-1.0	-0.7
Cn1c(O)c(C(=NCCN2CCCCC2)c2ccccc2Cl)c(=O)n(C)c1=O	-0.5	-19.3	-11.2	42.9*	-0.9	-0.2
CCOC(=O)C1=C(N)OC2=C(C(=O)CC(C)(C)C2)C12C(=O)Nc1ccccc12 (stereo not given)	-2.2	-7.2	0.4	-8.9	0.0	-1.1
CN1CC=C(c2c[nH]c3ccccc23)CC1	14.7	8.7	-6.9	-1.9	105.9*	-1.7
CCn1nc(-c2cccs2)nc2c(=O)n(C)c(=O)nc1-2	10.7	96.2*	95.9*	81.9*	1.3	-2.1
c1ccc2c(CN3CCCCCCC3)c[nH]c2c1	1.5	·	0.0	34.3	-0.9	3.6
CC(C)Cc1[nH]c(=O)c(C#N)c2c1CCC2	1.7	-18.4	-12.8	·	0.0	-3.0
CCCNC(=O)N1C2CCC1CC(O)(c1cccnc1)C2 (stereo not given)	-2.3	0.3	7.4	-7.3	0.0	-0.4
Cc1nn(C)c(C)c1P(=S)(c1c(C)nn(C)c1C)N(C)C	-0.7	-4.0	13.6	0.0	-0.7	-0.9
Nc1c(C(=O)NCc2ccco2)c2nc3ccccc3nc2n1Cc1ccc(F)cc1	15.8	-63.6	-14.1	·	2.4	12.4
Cc1cccn2c(=O)c3cc(C(=O)N4CCC5(CC4)OCCO5)n(C)c3nc12	-1.3	15.7	15.2	6.6	0.4	-1.2
Cc1[nH]c2ccccc2c1C1=CCNCC1	0.4	14.7	-8.7	-15.9	90.6*	0.5
CCCCCCn1c(N)c(C(=O)NCCN2CCOCC2)c2nc3ccccc3nc21	10.8	-129.7	2.8	-19.1	3.0	10.0*
COc1cccc(N2CCN(Cc3ccc(Cl)cc3)CC2)c1	-1.2	-19.3	0.3	-5.4	8.0	-1.1
O=C(CN1CCN(CCO)CC1)Nc1ccc(Cl)cc1C(=O)c1ccccc1	-1.0	6.2	7.6	·	-0.7	-1.3
CC1=C(C(=O)N2CCC3(CC2)OCCO3)C2(CCC(C)CC2)OC1=O (stereo not given)	0.8	9.3	-6.7	7.4	-0.2	-0.5
N#CC1=C(N)Oc2c(c(=O)oc3ccccc23)C1c1ccc(OC(=O)N2CCOCC2)cc1 (stereo not given)	-1.9	-28.6	-11.2	-5.7	-0.7	0.0
COc1cc2c(cc1OC)-c1c(OC)c(OC)cc3c1C(C2)N(C)CC3 (stereo not given)	6.3	-20.7	23.5	2.6	25.1*	0.3
COc1ccc(Cn2c(N)c(C(=O)NCc3ccco3)c3nc4ccccc4nc32)cc1	-4.4	-298.5	6.6	20.9	0.3	7.5*
CN1CCN(CC(=O)Nc2ccc(Cl)cc2C(=O)c2ccccc2)CC1	1.9	-11.1	-4.4	-3.5	10.4*	-1.0
CCC(=NCCN1CCCCC1)c1c(O)n(C)c(=O)n(C)c1=O	-0.7	-3.7	-6.5	·	-0.5	-2.1
COc1cc2nc(CN3CC=C(c4ccccc4)CC3)[nH]c(=O)c2cc1OC	1.1	22.0	1.0	44.1*	0.4	0.8
COc1cccc(N2CCN(Cc3cccc(Cl)c3)CC2)c1	1.9	-1.4	33.8*	-8.6	0.1	-1.9
CCCCc1nc(N2CCNCC2)c(C#N)c2c1CSC(C)(C)C2	-1.5	-19.6	9.2	·	10.2*	-2.6
COCCCn1c(N)c(C(=O)NCCC(C)C)c2nc3ccccc3nc21	34.0*	-112.2	-20.7	-32.2	11.9*	10.2*
CCN(CC)CCN=C(C)c1c(O)n(-c2ccccc2OC)c(=O)[nH]c1=O	2.0	-5.9	-7.8	·	-0.6	-3.1
